EP2 antag – human EP2 receptor antagonists, primary screen, TR-FRET cAMP, C6 glioma cells | Prostaglandin E2 receptor EP2 subtype (Homo sapiens), P43116 | C6 glioma cells expressing human EP2; cells stimulated with saturating PGE2 | inhibition, % at 25 µM | 260,000 compounds, 0.52% hits;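 active means percent inhibition above 40 after rounding to a whole number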;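 further: rat C6 glioma host cells with rolipram phosphodiesterase inhibitor present; the protocol text gives 20 µM as final concentration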
Target sequence (P43116 whole entry, looked up): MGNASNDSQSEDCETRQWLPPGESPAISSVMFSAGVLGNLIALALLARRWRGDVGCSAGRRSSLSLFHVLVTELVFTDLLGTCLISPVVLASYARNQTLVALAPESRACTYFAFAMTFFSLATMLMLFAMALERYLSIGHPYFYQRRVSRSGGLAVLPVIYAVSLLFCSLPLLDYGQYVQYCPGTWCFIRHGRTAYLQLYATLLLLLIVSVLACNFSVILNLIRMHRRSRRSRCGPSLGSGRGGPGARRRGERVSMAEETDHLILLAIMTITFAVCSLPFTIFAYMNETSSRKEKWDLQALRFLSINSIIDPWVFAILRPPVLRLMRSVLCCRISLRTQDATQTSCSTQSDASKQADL
CHO parental Ca – ATP-evoked calcium signal inhibitors, parental CHO, primary screen, counter-screen for OX1R antagonist project, cell-based, fluorescence, Fluo-8 calcium dye; inhibition, % at 5.6 µM; 330,000 compounds, 0.63% hits; parental CHO-K1, ATP-induced calcium, Fluo-8 fluorescence; AID 463079, 2010;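 active means inhibition above that plate's mean sample inhibition plus 3 SD, cut at about 26% in these data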
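Assay system: parental CHO cells; Read-out basis: percent inhibition of ATP-evoked calcium rise, normalized to controls; Benchmarks: ATP and no-ATP DMSO wells; Compound dosing: single nominal dose of 5.6 µM per compound; Signal: Fluo-8 calcium dye fluorescence; Also added: ATP as calcium-mobilizing challenge; Repeats: singlicate.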
OX1R antag-1 – antagonists of human orexin 1 receptor (OX1R); Orexin/Hypocretin receptor type 1 (Homo sapiens), O43613; OX1R-expressing cells, FRET antagonist read-out; inhibition, % at 6.6 µM; 330,000 compounds, 1.8% hits; in the data active means inhibition mostly above about 38%, no sharp cut-off; inactive means mostly below about 40%
OX1R antag-2 – OX1R (HCRTR1) antagonists, primary screen, fluorescence, CHO/OX1R cells, Fluo-8 calcium, orexin A. Orexin/Hypocretin receptor type 1 (Homo sapiens), O43613. Fluo-8 calcium fluorescence. inhibition, % at 5 µM. 330,000 compounds, 0.43% hits. AID 434989, 2010;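 active means inhibition above its plate's threshold, mean inhibition of all tested compounds on the plate plus 3 SD, cut at about 37% in these data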
EP2 mod – EP2 receptor modulators, cAMP readout, primary screen, cell-based, HTRF cAMP, PGE2 stimulation; Prostaglandin E2 receptor EP2 subtype (Homo sapiens), P43116; induction, % at 25 µM; AID 940, 2007; 260,000 compounds, 0.83% hits; EP2-expressing cells, cAMP HTRF FRET, PGE2 co-stimulation;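 active means compounds whose cAMP rise, as percent of the full-agonist control response, exceeds 60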;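 further: rat C6 glioma line stably carrying human EP2 under a CMV promoter; the protocol text gives 20 µM as final concentration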
GPR7 antagonist – GPR7 receptor antagonists, primary screen, cell-based, fluorescence, single concentration. 290,000 compounds, 1.1% hits. Neuropeptides B/W receptor type 1 (Homo sapiens), P48145. inhibition, % at 4.4 µM. AID 1861, 2009. GPR7-expressing cells, fluorescence antagonist assay; in the data active means inhibition above about 16%, passing the limit was not always enough;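 further: cells stimulated with the agonist NPW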
Target sequence (P48145 whole entry, looked up): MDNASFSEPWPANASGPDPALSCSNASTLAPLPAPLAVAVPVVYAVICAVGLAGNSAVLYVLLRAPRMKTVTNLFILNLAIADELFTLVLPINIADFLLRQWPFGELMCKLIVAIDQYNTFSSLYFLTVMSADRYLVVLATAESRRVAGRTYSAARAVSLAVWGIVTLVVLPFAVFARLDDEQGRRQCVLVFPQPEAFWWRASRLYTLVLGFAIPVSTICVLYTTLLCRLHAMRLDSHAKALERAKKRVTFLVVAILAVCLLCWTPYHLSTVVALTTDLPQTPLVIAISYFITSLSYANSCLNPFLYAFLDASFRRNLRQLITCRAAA
Numbers stand for hits; . = inactive; / = no result given. Hits are enriched below; roughly 3.7% of the tested compounds scored in any of these assays.

SMILES	EP2 antag	CHO parental Ca	OX1R antag-1	OX1R antag-2	EP2 mod	GPR7 antagonist
COc1ccccc1NC(=O)c1ccc(NC(=O)CN(C)Cc2ccccc2F)cc1	.	.	.	.	.	.
C=CCCCCCCCCc1nc(SCC(C)=O)n[nH]1	.	.	.	.	.	20
N=C1/C(=C/c2cccn2Cc2ccc(F)cc2)C(=O)N=C2SC=CN12	.	.	.	.	.	.
O=C(Cn1cccc1)Nc1ccc(OC(F)(F)F)cc1	.	.	.	.	.	.
COc1cc(OC)c(C2SCCN2S(=O)(=O)c2ccc(C)cc2C)cc1OC (stereo unspecified)	.	/	/	/	.	/
Cc1cc(C)c(C(N)=O)c(SCC(=O)c2cc(C)c(C)cc2C)n1	.	.	.	.	.	.
Cc1ccc(NCC(=O)c2ccc([N+](=O)[O-])cc2)cc1	.	.	.	.	.	.
Cc1ccc(C)c(NC(=O)C2CC(Cl)=CCC2C(=O)O)c1 (stereo unspecified)	.	.	.	.	.	.
CCCOC(=O)c1ccc(NC(=O)c2cc(Cl)ccc2OC)cc1	.	.	66	.	.	.
COc1ccc(N(CC(=O)NCCC2=CCCCC2)S(=O)(=O)c2ccccc2)cc1OC	.	.	.	.	.	.
CCN1C(=O)c2cccc3c(Cl)ccc(c23)C1=O	.	.	.	.	.	.
COc1ccc(-n2c(-c3ccc(Cl)cc3)c[n+]3c2CCCCC3)cc1	.	.	.	.	.	.
O=C(O)CSc1ncnc2c1oc1ccccc12	.	.	.	.	.	.
c1ccc(COc2ccccc2CNC2CCCC2)cc1	.	.	.	.	.	.
c1ccc(COc2ccccc2CNC23CC4CC(CC(C4)C2)C3)cc1	.	.	.	.	.	36
Cn1c(CBr)c(C(=O)c2ccc([N+](=O)[O-])cc2)c(=O)n(C)c1=O	.	.	51.3	.	.	.
COCCCNC(=O)c1cc2c(=O)n3cc(C)ccc3nc2nc1NCC1CCCO1 (stereo unspecified)	.	.	105	.	.	.
CCOc1ccc(N(CC(=O)NC2CCCCC2)S(=O)(=O)c2c(C)noc2C)cc1	.	.	.	.	.	.
COc1cccc(NC(=O)Nc2cccn(Cc3ccccc3)c2=O)c1	.	.	.	.	.	.
Cc1ccc(NC(=S)N(Cc2cccc(Br)c2)CC2CCC(C(=O)O)CC2)cc1Cl (stereo unspecified)	.	.	.	.	.	.
COc1ccc(C(=O)N2CCCC(c3ccnc4cc(C)nn34)C2)cc1OC (stereo unspecified)	/	/	/	/	.	/
CCN(CC)c1ccc2c(-c3ccc(S(=O)(=O)O)cc3S(=O)(=O)[O-])c3ccc(=[N+](CC)CC)cc-3oc2c1	/	75	.	93	/	70
Cc1[nH]n(-c2ccc([N+](=O)[O-])cc2)c(=O)c1C=NCCN1CCN(C(=O)C(C)C)CC1	.	27	.	.	.	.
COc1ccc(-c2ccnc(SCC(=O)N3CCN(c4ccccc4)CC3)n2)cc1	.	.	.	.	.	.
CCC(CC)C(=O)Nc1ccc(Sc2ccc([N+](=O)[O-])cc2)cc1	.	.	41	60	.	.
SMILES	EP2 antag	CHO parental Ca	OX1R antag-1	OX1R antag-2	EP2 mod	GPR7 antagonist
O=C(N/C(=C/c1cccc([N+](=O)[O-])c1)C(=O)N1CCOCC1)c1ccccc1Br	/	.	58	.	/	.
COc1ccccc1N(C(=O)c1cncc(Br)c1)c1nc(-c2ccc(C)cc2)cs1	.	.	.	.	64	.
COc1ccccc1CNC(=O)CSc1ccc(-c2cccs2)nn1	.	.	59.3	.	.	.
COc1ccccc1NC(=O)CC1S/C(=N/N=C2\CCCc3ccccc32)NC1=O (stereo unspecified)	.	.	54	.	.	.
CCN(CC)c1ccc2cc(C=O)c(=O)oc2c1	.	50	116	.	.	.
Cn1nccc1C(=O)NC1CCCc2c1cnn2-c1ccc(C(C)(C)C)cc1 (stereo unspecified)	/	56	49	.	/	.
CC(C)COC(=O)C(C)Nc1n[nH]c(=S)[nH]c1=O (stereo unspecified)	47	.	.	.	.	.
O=C(CCC(=O)N1CCN(S(=O)(=O)c2ccc([N+](=O)[O-])cc2)CC1)N1CCOCC1	/	.	48	.	/	/
Nc1cc(C(=O)O)c(N)c2c1C(=O)c1ccccc1C2=O	.	.	115	.	.	.
O=C(c1ccncc1)N1N=C(c2ccc(Br)cc2)CC1c1ccccc1O (stereo unspecified)	/	.	.	.	/	.
CCc1nnc(N/N=C/c2ccc(O)c(OC)c2)n1N	/	.	59	.	/	.
Cc1ccc(N=c2ssnc2Cl)cc1	134	.	.	.	.	.
c1ccc(OCCOCCN2CCN(C(c3ccccc3)c3ccccc3)CC2)cc1	.	.	.	.	61	.
O=C(NCCCO)c1ccc2[nH]c3c(c2c1)CCCC3	.	.	.	.	.	.
Cc1csc2c(N3CCN(C(=S)Nc4ccc(F)cc4F)CC3)ncnc12	.	39	.	.	.	.
C/C(=N/Nc1ccccc1C(=O)O)c1cccs1	/	.	.	.	/	.
CCOC(=O)C1=C(C)N(C)C(C)=C(C(=O)OCC)C1c1ccc(Cl)cc1	.	.	.	.	.	.
O=C1c2cccc3c(N4CCCCC4)ccc(c23)C(=O)N1c1ccccc1O	.	52	.	54	.	.
CC(C)(C)c1ccc(OCc2ccc(C(=O)NCc3cccnc3)o2)cc1	.	36.6	.	.	.	.
Cc1cc2nc(SCCOC(=O)Nc3ccccc3)nc(C)c2cc1C	.	.	71.6	.	.	.
O=C(Cc1ccccc1)NCC(=O)N/N=C/c1cccnc1	.	.	.	.	.	.
Cn1c(SCC(=O)NCC2CCCO2)nc2c(c1=O)SCC2 (stereo unspecified)	/	.	.	.	/	.
CCCCCc1ccc(-c2ccc(/C=C/C(=O)O)cc2)nc1	.	.	.	.	62.4	.
COCCCn1c(=N)c(C(=O)NC2CCCCC2)cc2c(=O)n3ccccc3nc21	.	.	76	.	.	.
CCC(=O)Nc1ccc(C2C(=O)c3ccccc3C2=O)cc1	/	.	.	.	/	.
Cc1cc(C(=O)N/N=C/c2ccc(-c3ccccc3Cl)o2)n[nH]1	.	.	70	.	.	.
COCCNC(=O)C(=O)NCC1OCCN1C(=O)c1ccc(Cl)cc1 (stereo unspecified)	.	.	.	.	.	.
COc1ccc(NS(=O)(=O)c2ccc(C)c(C(=O)N(C)CCc3ccc(OC)c(OC)c3)c2)cc1	/	.	.	.	/	/
Clc1ccc2c(N/N=C/c3ccc(Br)cc3)ccnc2c1	.	49	.	.	.	.
Oc1cc(NCCc2cccnc2)cc2cccnc12	/	.	66	.	/	/

High-throughput results from PubChem BioAssay.
